PKA-R1A act: activators of PKA-R1A holoenzyme, primary screen, biochemical, fluorescence polarization, Cy5-IP20, bovine R1A, mouse PKAc. cAMP-dependent protein kinase type I-alpha regulatory subunit (Bos taurus) + …. PKA-R1A dissociation; scaled: DMSO 0%, 113 µM cGMP 100%. activation, % at 11.4 µM. 340,000 compounds, 0.083% hits;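 active = percent activation above the mean of all tested compounds plus 3 SD, cut at about 19% in these data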;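 note: higher means more PKAc released from R1A so a rise in polarization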
PG9 Ab binder: binders of HIV-1 gp120 antibody PG9, primary screen, biochemical, TR-FRET. TR-FRET gp120-PG9 antibody binding. inhibition, % at 6.7 µM. 360,000 compounds, 0.43% hits; in the data active = inhibition above about 8.5%
NR2E3 ag-1: NR2E3 agonists in two-hybrid cells, primary screen, cell-based, luminescence, CHO-S, Gal4-NCOR/VP16-NR2E3; Photoreceptor-specific nuclear receptor (Homo sapiens), Q9Y5X4; luciferase; AID 602229, 2012; inhibition of corepressor binding, % at 3.98 µM; 360,000 compounds, 0.35% hits;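 active = inhibition above the mean of all tested compounds plus 3 SD, cut at about 70% in these data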;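 note: 0% = DMSO with NR2E3 transfected cells and 100% = cells lacking NR2E3 construct; higher means lower luciferase signal from less NR2E3 corepressor binding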
Rev-erbA mod: modulators of Rev-erb alpha DNA binding, primary screen, biochemical, FITC-DNA, fluorescence polarization, uHTS. Nuclear receptor subfamily 1 group D member 1 (Homo sapiens), P20393. 370,000 compounds, 0.79% hits. activity, % at 10 µM. Rev-erbα–FITC-DNA binding, 90 min;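 active = activity above about 14%, limit read from the data; passing the limit was not always enough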;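 note: 0% = DMSO wells with 35 nM protein and 100% = DMSO wells with 750 nM protein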
PKA-R2B activ: activators of PKA-R2B holoenzyme, primary screen, biochemical, fluorescence polarization, Cy5-IP20, human; activation, % at 11.4 µM; PKA-R2B holoenzyme dissociation; R2B truncated from residue 108, S112A mutant; 0% DMSO only, 100% 113 µM cGMP; AID 504700, 2011; 340,000 compounds, 0.079% hits; cAMP-dependent protein kinase catalytic subunit beta (Homo sapiens) + cAMP-dependent …;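 active = activation above a cutoff set at the mean over all compounds plus 3 SD, cut at about 18% in these data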;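 note: higher means more holoenzyme dissociation and a rise in polarization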
Target sequence (P31323 whole entry, looked up, other chains not shown, the tested form may be a part): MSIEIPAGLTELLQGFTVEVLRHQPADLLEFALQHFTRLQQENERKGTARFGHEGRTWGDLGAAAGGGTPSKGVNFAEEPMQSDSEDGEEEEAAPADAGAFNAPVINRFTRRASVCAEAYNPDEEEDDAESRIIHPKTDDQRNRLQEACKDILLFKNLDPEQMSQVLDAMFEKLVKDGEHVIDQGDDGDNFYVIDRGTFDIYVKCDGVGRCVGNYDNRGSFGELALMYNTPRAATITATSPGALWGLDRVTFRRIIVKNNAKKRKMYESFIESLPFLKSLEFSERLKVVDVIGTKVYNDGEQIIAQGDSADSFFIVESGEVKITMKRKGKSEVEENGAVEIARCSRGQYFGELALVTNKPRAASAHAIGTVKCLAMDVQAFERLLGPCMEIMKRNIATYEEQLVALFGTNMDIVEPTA
NR2E3 ag-2: inhibitors of NR2E3-RetCOR corepressor binding, primary screen, NR2E3 agonist project, biochemical, TR-FRET, GST-NR2E3, biotin-RetCOR; 1536-well; inhibition of corepressor binding, % at 4.78 µM; 320,000 compounds, 0.12% hits;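 active = percent inhibition above the cutoff of mean plus 3 SD of all tested compounds, set per screening campaign, cut at about 20% in these data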;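 note: 0% = DMSO wells and 100% = biotin wells as full block of FRET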
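Format: 1536-well format; test system: GST-NR2E3 and biotin-RetCOR proteins; read-out basis: percent inhibition of TR-FRET ratio; timing: 5 h incubation at 4 °C; detection: time-resolved FRET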
Rev-erbA confirm: modulators of Rev-erb alpha DNA binding, confirmation, biochemical, FITC-DNA, fluorescence polarization, single point | shares compounds with Rev-erbA mod | 90 min | 3,000 compounds, 61% hits | activation, % at 25 µM;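 active = activation at or above a set limit, or at least 3 SD above the negative control mean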;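 note: 0% = 35 nM protein with DMSO and 100% = 750 nM protein high control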
RORg counter: modulation of RORgamma DNA binding, dose response, counter-screen for Rev-erb alpha modulator project, biochemical, fluorescence polarization, FITC-DNA. shares compounds with Rev-erbA mod. purified RORgamma protein-FITC-DNA binding. IC50, µM. 910 compounds, 8% hits;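 active = Compounds whose fitted half-maximal concentration for disrupting protein-DNA binding is below 10 micromolar; the record names Rev-erb in its text, so the target is in doubt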
Starred values were filed as active, the others as inactive; i = inactive; . = no result shown; + = active, no number. Compounds with a hit are over-represented: about 1.6% of the library has one in this group of screens.

SMILES | PKA-R1A act | PG9 Ab binder | NR2E3 ag-1 | Rev-erbA mod | PKA-R2B activ | NR2E3 ag-2 | Rev-erbA confirm | others
CC(O)(c1cccnc1)c1nc(-c2cccc(F)c2)cs1 (configuration not stated) | . | -1.2 | -3.8 | 2.3 | . | . | .
CCOc1ccccc1NC(=O)CSc1ncnc2c1oc1ccccc12 | 3.6 | -1.9 | 10.7 | + | 4.9 | 7.4 | +
CCCN1C(=O)c2n[nH]c(C(C)C)c2C1c1cccc(C(F)(F)F)c1 (configuration not stated) | . | 0.5 | . | 2.8 | . | . | .
COC(=O)[C@]12C[C@H](CC(=O)NCCC(C)C)C(=O)N(Cc3ccco3)C1=C[C@H](C1CCCC1)O[C@@H]2C | . | . | . | -1.1 | . | . | .
CCn1cc(C(=O)OCC(=O)Nc2cccc(Cl)c2Cl)c(=O)c2ccc(C)nc21 | . | -0.6 | -2.6 | 42.5* | . | 1.3 | 18.9*
CCOc1ccc(-n2c(SCC(=O)c3ccc4ccccc4c3)nnc2-c2ccco2)cc1 | . | . | . | -4.5 | . | . | .
C[C@@H]1CN(c2ccc(N3CCN(C(=O)OC(C)(C)C)C[C@H]3C)cc2C#N)CCN1Cc1ccccc1 | . | 0.6 | . | 10.3 | . | . | .
N#Cc1ccc(-c2ccccc2)nc1SCC(=O)c1cccc(Cl)c1 | 0.4 | -0.4 | -16.9 | 38.5* | 7.7 | 4.6 | 18.0*
O=C(O)C1CSCN1 (configuration not stated) | . | . | . | 3.4 | . | . | .
O=C(NCc1ccco1)c1ccc(Cn2c(=O)c3ccccc3n(Cc3cccc(F)c3)c2=O)cc1 | 3.6 | -1.5 | -0.9 | 52.7* | -4.4 | 7.7 | 37.4* | RORg counter=i
Cc1cc(NC(=O)c2ccccc2F)nc2c1c(=O)oc1ccccc12 | 2.0 | 2.2 | -19.1 | 31.8* | -3.8 | 0.0 | 5.2
CCCCNC(=O)C[C@H]1C[C@@]2(C(=O)OC)C(=C[C@H](C3CCCC3)O[C@@H]2C)N(Cc2cccc3ccccc23)C1=O | . | . | . | 0.0 | . | . | .
N#Cc1c(N)nc(Sc2ccc(Cl)cc2)c(C#N)c1-c1ccccc1Cl | -11.6 | -0.5 | -36.3 | 63.5* | -4.6 | 2.6 | 43.3* | RORg counter=i
O=C(CCn1c(=S)[nH]c2ccccc2c1=O)NCCSCc1ccccc1 | -4.5 | 0.0 | 9.8 | 3.3 | 0.3 | -0.5 | .
CCOC(=O)c1ccc(CNC(=O)CSc2nc(NC(=O)c3ccccc3)c3c(C)c(C)oc3n2)cc1 | -9.6 | 1.3 | 8.8 | 27.2* | -5.3 | 1.7 | 36.6* | RORg counter=>40
COc1ccc(C(=O)OCC(=O)Nc2nc3c(F)c(F)c(F)cc3s2)cc1OC | 4.2 | 0.7 | -44.4 | 19.9* | 5.7 | 1.5 | 3.1
Cc1ccc(C)c(NC(=O)CSc2nc3ccccc3nc2N2CCOCC2)c1 | -12.5 | -1.8 | -32.5 | 32.2* | -2.7 | 4.1 | 24.5*
Cc1cccc(C)c1NC(=O)CN(C)C(=O)C1CCN(c2ncnc3sc(C)c(C)c23)CC1 | 0.9 | -0.6 | -2.9 | 3.9 | -9.7 | 0.6 | .
CC(=O)CSc1ncnc2c1oc1ccccc12 | 12.2 | -20.5 | -32.3 | -3.8 | 4.3 | 0.8 | .

Screens (PubChem BioAssay)
